Calb FLC: C. albicans growth inhibition with fluconazole, primary screen, CaCi-2 strain, Alamar Blue fluorescence. 0.57% of 300,000 active. C. albicans CaCi-2 (fluconazole-resistant clinical isolate) + fluconazole, 48 h. growth inhibition, % (test concentration not listed);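 active = growth inhibition above about 58% in most replicates, limit read from the data, passing the limit was not always enough; inconclusive = exactly half the replicates above a set limit; inactive = most replicates below a set limit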;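 also: all wells also contain fluconazole at 8 µg/ml as a sub-toxic cotreatment; 0% = median of DMSO wells and 100% = median of geldanamycin control wells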
CSC inhib: cancer stem cell viability inhibitors, primary screen, luminescence; 1.1% of 300,000 active; inhibition, % at 7.5 µM; cancer stem cell-like cells viability; in the data active = inhibition above about 75%; inconclusive = no clear call, values can overlap the other calls; tested in HMLE shEcad cells
SKKanGAS inh: S. pyogenes SKKanGAS growth inhibitors in kanamycin, primary screen, streptokinase expression inhibitor project, SKKanGAS strain, BacTiter-Glo luminescence | 6 h | inhibition, % at 7.5 µM | 1.3% of 300,000 active | AID 1662, 2009;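 active = mean replicate score, as percent of positive control median, at least 50; inconclusive = mean below 50 but one replicate at or above 50; inactive = mean and every replicate below 50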;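 also: strain carries kanamycin resistance gene driven by streptokinase promoter and grows in 40 µg/ml kanamycin; loss of luminescence reflects streptokinase promoter inhibition or plain growth inhibition; 0% = median of DMSO wells and 100% = positive control at its reference dose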
Beta cell apopt: inhibitors of cytokine-induced beta cell apoptosis, primary screen, luminescence; INS-1E cytokine-induced death, ATP luminescence, 48 h; percent of positive-control rescue, neutral wells zero; protection from apoptosis, % (no concentration beside the values); 0.8% of 300,000 active; AID 435005, 2010;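 active = Every replicate reaches about 75%, or at least half do and their mean reaches it too, limit read from the data; inconclusive = At least half of replicates reach the limit but their mean does not; inactive = Under half of replicates reach the limit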;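 also: 0% = cytokine-treated negative control wells and 100% = positive control rescue; higher means more ATP so stronger rescue from cytokine killing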
Mdm2-MdmX inh: inhibitors of human Mdm2-MdmX association, primary screen, cell-based, luminescence, split luciferase, SaOS-2, uHTS | 3% of 330,000 active | SaOS-2 split-luciferase Mdm2/MdmX complementation | inhibition, % at 8 µM | AID 485346, 2010;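 active = inhibition of at least 50% at 8 µM in the primary screen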
Target sequence (O15151 whole entry, looked up): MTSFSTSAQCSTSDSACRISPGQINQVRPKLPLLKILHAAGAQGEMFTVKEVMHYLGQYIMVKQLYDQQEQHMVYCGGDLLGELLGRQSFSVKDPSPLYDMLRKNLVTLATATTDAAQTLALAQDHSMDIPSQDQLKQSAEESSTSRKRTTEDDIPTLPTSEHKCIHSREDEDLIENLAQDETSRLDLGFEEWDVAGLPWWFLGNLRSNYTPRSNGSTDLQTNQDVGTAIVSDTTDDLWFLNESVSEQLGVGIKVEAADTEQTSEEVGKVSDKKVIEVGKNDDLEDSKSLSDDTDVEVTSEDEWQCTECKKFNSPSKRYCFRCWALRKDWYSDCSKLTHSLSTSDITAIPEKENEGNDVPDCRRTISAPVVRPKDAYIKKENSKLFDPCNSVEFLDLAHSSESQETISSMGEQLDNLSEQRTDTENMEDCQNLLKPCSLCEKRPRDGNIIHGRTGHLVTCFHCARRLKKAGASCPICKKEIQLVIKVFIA
Target sequence (Q00987 whole entry, looked up): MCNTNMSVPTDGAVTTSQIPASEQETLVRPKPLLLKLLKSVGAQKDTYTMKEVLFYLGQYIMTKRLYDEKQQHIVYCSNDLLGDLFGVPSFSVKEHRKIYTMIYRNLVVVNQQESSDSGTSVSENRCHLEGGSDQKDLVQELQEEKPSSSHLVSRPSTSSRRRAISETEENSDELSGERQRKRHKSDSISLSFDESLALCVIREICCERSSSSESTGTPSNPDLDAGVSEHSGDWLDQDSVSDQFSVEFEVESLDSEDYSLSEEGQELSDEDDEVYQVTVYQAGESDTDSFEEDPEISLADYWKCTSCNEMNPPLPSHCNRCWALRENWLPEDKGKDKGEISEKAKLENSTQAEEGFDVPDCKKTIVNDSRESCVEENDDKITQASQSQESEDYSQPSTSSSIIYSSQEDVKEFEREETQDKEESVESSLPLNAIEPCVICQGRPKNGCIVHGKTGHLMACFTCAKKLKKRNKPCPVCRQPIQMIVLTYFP
T cruzi inh: inhibitors of intracellular T. cruzi growth, primary screen, luminescence, NIH3T3 host cells. T. cruzi beta-gal in NIH3T3, 90 h. inhibition, % (concentration not given with the values). 1.4% of 300,000 active. AID 1885, 2009;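 active = mean inhibition across valid replicates above about 55%, limit read from the data; inconclusive = mean below that limit but half or more replicates reach it; inactive = mean below it, under half of replicates reach it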;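 also: signal also drops with host cell toxicity which is not excluded here; 0% = plate median of DMSO wells and 100% = zero luminescence signal; higher percent means less beta-gal luminescence so fewer parasites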
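System: NIH/3T3 fibroblasts plus reporter T. cruzi. Medium: DMEM plus 2% FBS. Probe or stimulus: 5000 reporter trypomastigotes per well. Compound: single 50 nL compound addition per well in DMSO. Incubation: co-culture of at least 90 h after 3 h attachment. Detection: GalScreen β-gal luminescence, detergent lysis, 60 min. Evaluation: parasite load inhibition, %.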
An asterisk follows results filed as active; ? = inconclusive; / = no result given. Compounds with a hit are over-represented: about 5.7% of the library has one in this group of screens.

SMILES | Calb FLC | CSC inhib | SKKanGAS inh | Beta cell apopt | Mdm2-MdmX inh | T cruzi inh
Cc1ccc(NC(=O)CN(C)C(=O)COC(=O)[C@@H](NC(=O)c2ccccc2F)C(C)C)cc1 | / | 15 | / | -1 | -21 | /
CC1O[C@@H](O[C@H](C)CC[C@@H](C)O)C(O)C[C@H]1O (stereo partly specified) | 5 | -3 | 0 | -15 | 13 | -15
CCCNCC1C(Oc2ccc(Cl)cc2Cl)C(=O)N1c1cccc(C)c1C (stereo unspecified) | -11 | 81* | 6 | 44 | -4 | 62*
COc1ccc(NC(=O)COC(=O)C2CCC2)cc1Cl | 2 | -8 | -3 | -3 | 12 | 2
CCCCCC(=O)N/N=C/c1ccc([N+](=O)[O-])o1 | -9 | -19 | 4 | 44 | 9 | 76*
CCCCn1nc(C(=O)Nc2c(C)n(C)n(-c3ccccc3)c2=O)c2ccccc2c1=O | / | / | / | -4 | 24 | /
O=C(NCc1cccnc1)c1cccc(NS(=O)(=O)c2ccc(Br)cc2)c1 | 2 | -1 | 7 | 20 | 39 | -1
Cc1c(C(=O)N(Cc2ccc(Cl)cc2)C2CCS(=O)(=O)C2)oc2ccccc12 (stereo unspecified) | 0 | -16 | 2 | -3 | -5 | 23
CC1(c2cc([N+](=O)[O-])cc([N+](=O)[O-])c2)CC(C)(C)N(C(=O)c2ccccc2)c2ccccc21 (stereo unspecified) | 12 | 22 | 9 | 21 | 30 | 67*
CCOC(=O)c1sc(N2C(=O)C(O)=C(C(=O)c3ccco3)C2c2cccc([N+](=O)[O-])c2)nc1C (stereo unspecified) | 29 | 20 | 65* | 10 | / | 19
CCOC(=O)c1sc2ncnc(N3CCN(CC)CC3)c2c1C | -1 | 8 | 4 | -3 | -9 | 77*
COc1ccc(/C=C/C(=O)NC(=S)NNC(=O)c2cccs2)cc1OC | -3 | 0 | 73* | 1 | 27 | 3
c1ccc(CNc2nc(-c3cccs3)nc3ccccc23)nc1 | 16 | -8 | 16 | -4 | -2 | 19
Nc1cc(-c2ccc(OC(F)(F)F)cc2)nn1-c1ccc(Cl)c(Cl)c1 | 3 | 82* | 67* | -10 | 0 | 5
O=C(/C=C/c1cccc(C(F)(F)F)c1)OCC(=O)N1CCN(c2ccccc2)CC1 | / | -2 | / | -4 | 21 | /
O=C(NCCCn1ccnc1)c1ccc(F)cc1 | -11 | -6 | -3 | / | -2 | -3
COc1ccc(CN2CCCC(C(=O)c3ccc(Cl)cc3)C2)cc1Cn1cccn1 (stereo unspecified) | -19 | 8 | 0 | 3 | 14 | 64*
CC(C)CCNCC(=O)NC(c1ccccc1)c1ccccc1 | 115* | -2 | / | 0 | 25 | /
CCOc1ncccc1C(=O)OCC(=O)NCc1cccs1 | / | -1 | / | 7 | -7 | /
CC1CCCCN1c1cc(C#N)c(C#N)cc1[N+](=O)[O-] (stereo unspecified) | -7 | 81* | 12 | 7 | -8 | 2
COc1ccc(C(CCN)c2ccc3c(c2)OCO3)cc1 (stereo unspecified) | -5 | 14 | 28 | -1 | -13 | 60*
COc1cccc(C(=O)N2CCCC(Nc3ccc(C)c(C)c3)C2)c1 (stereo unspecified) | -2 | -4 | -2 | 5 | -2 | 21
O=C(NC(=S)Nc1cc([N+](=O)[O-])ccc1O)c1ccc2c(c1)OCO2 | 0 | 7 | 79* | 23 | -57 | 20
Cc1cccc(CSc2nc(N)c(C#N)c(-c3cccs3)c2C#N)c1 | 1 | 5 | 59* | 13 | 30 | 68*
CC1CN(CCCCOc2cccc(Oc3ccccc3)c2)CC(C)O1 (stereo unspecified) | 9 | 195* | 0 | -2 | 9 | 56*
SMILES | Calb FLC | CSC inhib | SKKanGAS inh | Beta cell apopt | Mdm2-MdmX inh | T cruzi inh
O=C(Nc1ccccc1)Nc1ccc(-n2ccc(C(F)(F)F)n2)cc1 | -2 | 40 | 2 | 116* | -57 | -34
COc1ccc(S(=O)(=O)Nc2ccccc2C)cc1 | -24 | 21 | -4 | 1 | 29 | -11
CCOC(=O)c1cc2sccc2n1CC(=O)N1CCCC1 | 106* | -2 | 6 | -3 | -1 | -17
Oc1c(Br)cc(Br)c(/C=N/n2c(-c3ccccc3)n[nH]c2=S)c1Br | 79* | 11 | 30 | -7 | 23 | -3
Cc1ccc(Sc2ncccc2C(=O)NCc2cc([N+](=O)[O-])ccc2O)cc1C | 35 | 7 | 4 | 8 | 10 | -7
CC(Oc1ccc(Cl)cc1Cl)C(=O)NNC(=O)c1cccnc1 (stereo unspecified) | / | -1 | -6 | -4 | 10 | 1
O=C(c1ccc(-n2cccn2)cc1)N1CCN(c2ncccc2C(F)(F)F)CC1 | 7 | 1 | -5 | 5 | 16 | 4
COCCCn1c(SCCc2ccccc2)nc2cc(OC)c(OC)cc2c1=N | 27 | 83* | 0 | 5 | 38 | 44
CC12CCC(=O)N1C(C(=O)N1CCN(c3ccc(C(F)(F)F)cc3[N+](=O)[O-])CC1)CS2 (stereo unspecified) | 1 | -9 | 2 | -13 | 23 | -1
CN(C(=O)COC(=O)c1ccc(Cl)s1)C1(C#N)CCCCC1 | / | / | / | / | 8 | /
CCS(=O)(=O)N1CCN(c2ccc(C(=O)N3CCOCC3)cc2[N+](=O)[O-])CC1 | 8 | -6 | 2 | -14 | 20 | -3
O=C(CCC(=O)Nc1ccccc1Cl)NNS(=O)(=O)c1ccc(Cl)cc1 | 111* | -6 | / | -6 | 20 | /
C[C@@H]1CN([C@@H](C)CO)C(=O)c2cc(NC(=O)CCC(F)(F)F)ccc2O[C@H]1CN(C)S(=O)(=O)c1ccc(Cl)cc1 | / | -20 | / | -1 | 5 | /
CC(C)(C)C(=O)Nc1ccc(S(=O)(=O)N2CCC(c3nc4ccccc4[nH]3)CC2)cc1 | 0 | 7 | 1 | 12 | 5 | -22
Cc1ccccc1-c1cc(C(=O)Nc2sc(C)c(C)c2C(N)=O)c2ccccc2n1 | -9 | / | 47 | 93* | 30 | 19
Fc1ccc(N/N=C/c2ccc(N3CCOCC3)cc2)c(F)c1 | -32 | 26 | -8 | 1 | -121 | 65*
Cc1nc2c(C(=O)NCc3ccco3)cnn2c(C)c1Cc1ccc(F)cc1Cl | 6 | 1 | 7 | 6 | 20 | 74*
COc1cc([C@@H]2c3cc4c(cc3[C@@H](NC3CCN(Cc5ccccc5)CC3)[C@H]3COC(=O)[C@H]23)OCO4)cc(OC)c1O | 101* | / | 8 | / | / | 24
CCCNC(=O)Cn1sc2nc(C)cc(C)c2c1=O | -7 | 31 | 6 | -1 | 9 | 56*
c1ccc(OCCOCCN2CCc3ccccc3C2)cc1 | -41 | 8 | -5 | -9 | 16 | ?
COCCNC(=O)C(c1ccc(C)cc1)N(Cc1ccco1)C(=O)CCC(=O)Nc1ccccn1 (stereo unspecified) | -6 | / | -1 | 2 | -9 | 1
CS(=O)(=O)N1N=C(c2cccs2)CC1c1ccccc1O (stereo unspecified) | -8 | -11 | -4 | -2 | 18 | -16
COc1cc(C(Nc2ccccn2)c2c(NC(=O)c3ccco3)sc(C)c2C)cc(OC)c1OC (stereo unspecified) | -3 | -4 | 1 | -2 | 13 | 21
COc1ccc(CNCC(O)(c2ccc(Cl)cc2)c2ccc(Cl)cc2)cc1 | -20 | -11 | 59* | 34 | 24 | 49
COc1cc(/C=N/NC(=O)c2cc(-c3ccc4c(c3)OCO4)n[nH]2)ccc1O | -7 | 75* | 13 | 42 | -4 | 6
Cc1cc(NC(=O)CO/N=C/c2ccc3c(c2)OCO3)ccc1Br | -11 | -2 | -7 | 0 | 12 | 8
